Active and inactive are the calls of the source. The rule behind the calls is not given here.
Tests used:
Human alphaherpesvirus 1 = assay: Antiviral activity against HSV1 infected in african green monkey Vero76 cells after 3 days by plaque reduction assay; assay type: functional, organism-based; settings: Vero 76
Outline: (§1)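 Vero 76 monolayers (2×10^5 cells/well, overnight) infected to give 50–100 PFU/well. Unadsorbed virus removed, then DMEM with 1% FCS, 0.75% methylcellulose and serial compound dilutions added. Incubated at 37 °C for 3 days (CVB-2, HSV-1) or 5 days (RSV). Fixed and stained with 50% ethanol/0.8% crystal violet in PBS; plaques counted.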

Poliovirus 1 = assay: Antiviral activity against Poliovirus type 1 Sabin infected in african green monkey Vero76 cells after 2 days by plaque reduction assay; assay type: functional, cell-based; settings: Vero 76
Coxsackievirus B2 = assay: Antiviral activity against Coxsackie virus B2 infected in african green monkey Vero76 cells after 3 days by plaque reduction assay; assay type: functional, organism-based; settings: Vero 76; outline: as §1
[1] = tested on: Respiratory syncytial virus; assay: Antiviral activity against Respiratory syncytial virus infected in african green monkey Vero76 cells after 5 days by plaque reduction assay; assay type: functional, organism-based; settings: Vero 76; outline: as §1
[2] = tested on: Mammalian orthoreovirus 1; assay: Antiviral activity against Reo virus type-1 infected in BHK-21 cells assessed as protection against virus induced cytopathogenicity after 3 to 4 days by MTT assay; assay type: functional, organism-based
Outline: (§2)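 Monolayers were grown overnight at 37 °C, 5% CO2: MDBK at 3×10^4 cells/well, BHK at 5×10^4 cells/well. Cells infected at m.o.i. 0.01. After 1 h, serial compound dilutions added in MEM with 1% FCS. Viability read by MTT after 3–4 days at 37 °C. EC50 is the concentration giving 50% protection from cytopathogenicity.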

[3] = tested on: Human immunodeficiency virus 1; assay: Antiviral activity against wild type HIV1 3B infected in human MT4 cells assessed as protection against virus induced cytopathogenicity after 4 days by MTT assay; assay type: functional, organism-based; settings: Human immunodeficiency virus 1, 3B, MT4, 96 h
Outline: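 MT-4 cells (1×10^4/well) in RPMI with serial compound dilutions were infected with HIV-1 (100 CCID50; m.o.i. 0.01). After 4 days, viability was measured by MTT. EC50 is the concentration giving 50% protection from virus-induced cytopathogenicity. Compounds were prepared as 100 mM DMSO stocks diluted in medium.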

Vaccinia virus = assay: Antiviral activity against Vaccinia virus infected in african green monkey Vero76 cells after 3 days by plaque reduction assay; assay type: functional, organism-based; settings: Orthopoxvirus vaccinia; Vero 76
Yellow fever virus = assay: Antiviral activity against Yellow fever virus infected in BHK-21 cells assessed as protection against virus induced cytopathogenicity after 3 to 4 days by MTT assay; assay type: functional, organism-based
Outline: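 BHK cells were seeded at 5 × 10^4 per well and grown overnight to monolayers, then infected at m.o.i. 0.01 in serum-free medium. One hour later, MEM Earle's with 1% FCS (final) and serial compound dilutions were added. After 3–4 days at 37 °C, viability was read by MTT. EC50 is the concentration giving 50% protection from virus-induced cytopathogenicity.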

[4] = Cytotoxicity against human MT4 cells assessed as reduction of cell viability after 96 hrs by MTT assay; assay type: cell-based
Outline: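 Exponentially growing, mock-infected MT-4 cells were seeded at 1×10^5 cells mL-1 in RPMI-1640 with 10% FCS and penicillin/streptomycin, with serial compound dilutions. Incubated 96 h at 37 °C, 5% CO2, then viability read by MTT. CC50 is the concentration reducing viability by 50%.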

[5] = tested on: Bovine viral diarrhea virus 1; assay: Antiviral activity against Bovine viral diarrhea virus infected in MDBK cells assessed as protection against virus induced cytopathogenicity after 3 to 4 days by MTT assay; assay type: functional, organism-based; outline: as §2
[6] = tested on: Vesicular stomatitis virus; assay: Antiviral activity against Vesicular stomatitis virus infected in african green monkey Vero76 cells after 2 days by plaque reduction assay; assay type: functional, organism-based; settings: Vero 76

| Structure (SMILES) | Activity (Human alphaherpesvirus 1) | Activity (Poliovirus 1) | Activity (Coxsackievirus B2) | Activity [1] | Activity [2] | EC50 [3] | Activity (Vaccinia virus) | Activity (Yellow fever virus) | CC50 at 96 h [4] | Activity [5] | Activity [6] | EC50 ([5]; Bovine viral diarrhea virus isolates and strains) | EC50 (Yellow fever virus) |
| --- | --- | --- | --- | --- | --- | --- | --- | --- | --- | --- | --- | --- | --- |
| CC(C)C12C=CC(C)(CC1)C1C(=O)N(N3CCCCS/C3=N\c3ccc(I)cc3)C(=O)C12 (stereo not drawn) | inactive | inactive | inactive | inactive | inactive | > 59 µM | inactive | inactive | 59 µM | inactive | inactive |  |  |
| CC1=CC2C(C(C)C)CC1C1C(=O)N(NC(=S)Nc3ccc(F)cc3)C(=O)C21 (stereo not drawn) | inactive | inactive | inactive | inactive | inactive | > 69 µM | inactive | inactive | 69 µM | inactive | inactive |  |  |
| CC1=CC2C(C(C)C)CC1C1C(=O)N(N3CCCCS/C3=N\c3ccc(Cl)cc3)C(=O)C21 (stereo not drawn) | inactive | inactive | inactive | inactive | inactive | > 30 µM | inactive | inactive | 30 µM | inactive | inactive |  |  |
| CC1=CC2C(C(C)C)CC1C1C(=O)N(NC(=S)Nc3ccc(Cl)c(Cl)c3)C(=O)C21 (stereo not drawn) | inactive | inactive | inactive | inactive | inactive | > 41 µM | inactive | inactive | 41 µM | inactive | inactive |  |  |
| C=CCNC(=S)NN1C(=O)C2C(C1=O)C1(C(C)C)C=CC2(C)CC1 (stereo not drawn) | inactive | inactive | inactive | inactive | inactive | > 100 µM | inactive |  | > 100 µM |  | inactive | 52 µM |  |
| CC1=CC2C(C(C)C)CC1C1C(=O)N(NC(=S)Nc3ccc(I)cc3)C(=O)C21 (stereo not drawn) | inactive | inactive | inactive | inactive | inactive | > 45 µM | inactive | inactive | 45 µM | inactive | inactive |  |  |
| O=C1Nc2ccc(Cl)cc2[C@@](C#CC2CC2)(C(F)(F)F)O1 [EFAVIRENZ] |  |  |  |  |  |  |  |  | 35 µM |  |  |  |  |
| CC1=CC2C(C(C)C)CC1C1C(=O)N(N3CCCCS/C3=N\c3ccc(Cl)c(Cl)c3)C(=O)C21 (stereo not drawn) | inactive | inactive | inactive | inactive | inactive | > 100 µM | inactive | inactive | 100 µM | inactive | inactive |  |  |
| CC1=CC2C(C(C)C)CC1C1C(=O)N(N3CCCCS/C3=N\c3ccc(I)cc3)C(=O)C21 (stereo not drawn) | inactive | inactive | inactive | inactive | inactive | > 22 µM | inactive | inactive | 22 µM | inactive | inactive |  |  |
| CC1=CC2C(C(C)C)CC1C1C(=O)N(N3CCCCS/C3=N\c3ccc(F)cc3)C(=O)C21 (stereo not drawn) | inactive | inactive | inactive | inactive | inactive | > 49 µM | inactive | inactive | 49 µM | inactive | inactive |  |  |
| CC1=CC2C(C(C)C)CC1C1C(=O)N(N3CCCCS/C3=N\Cc3ccccc3)C(=O)C21 (stereo not drawn) | inactive | inactive | inactive | inactive | inactive | > 47 µM | inactive | inactive | 47 µM | inactive | inactive |  |  |
| CC(C)C12C=CC(C)(CC1)C1C(=O)N(N3CCCCS/C3=N\c3ccc(F)cc3)C(=O)C12 (stereo not drawn) | inactive | inactive | inactive | inactive | inactive | > 86 µM | inactive | inactive | 86 µM | inactive | inactive |  |  |
| C=CC/N=C1\SCCCCN1N1C(=O)C2C(C1=O)C1(C(C)C)C=CC2(C)CC1 (stereo not drawn) | inactive | inactive | inactive | inactive | inactive | > 58 µM | inactive | inactive | 58 µM | inactive | inactive |  |  |
| C=CC/N=C1\SCCCCN1N1C(=O)C2C3CC(C(C)C)C(C=C3C)C2C1=O (stereo not drawn) | inactive | inactive | inactive | inactive | inactive | > 59 µM | inactive | inactive | 59 µM | inactive | inactive |  |  |
| CC(C)C12C=CC(C)(CC1)C1C(=O)N(NC(=S)Nc3ccc(Cl)cc3)C(=O)C12 (stereo not drawn) | inactive | inactive | inactive | inactive | inactive |  | inactive | inactive |  | inactive | inactive |  |  |
| Cc1ccc(/N=C2\SCCCCN2N2C(=O)C3C(C2=O)C2(C(C)C)C=CC3(C)CC2)cc1 (stereo not drawn) | inactive | inactive | inactive | inactive | inactive |  | inactive | inactive |  | inactive | inactive |  |  |
| CC(C)C12C=CC(C)(CC1)C1C(=O)N(NC(=S)NCc3ccccc3)C(=O)C12 (stereo not drawn) | inactive | inactive | inactive | inactive | inactive | > 58 µM | inactive |  | 58 µM |  | inactive |  | 41 µM |
| Cc1ccc(NC(=S)NN2C(=O)C3C(C2=O)C2(C(C)C)C=CC3(C)CC2)cc1 (stereo not drawn) | inactive | inactive | inactive | inactive | inactive |  | inactive | inactive |  | inactive | inactive |  |  |
| CC1=CC2C(C(C)C)CC1C1C(=O)N(NC(=S)Nc3ccc(C)cc3)C(=O)C21 (stereo not drawn) | inactive | inactive | inactive | inactive | inactive |  | inactive | inactive |  | inactive | inactive |  |  |
| CC(C)C12C=CC(C)(CC1)C1C(=O)N(NC(=S)Nc3ccc(F)cc3)C(=O)C12 (stereo not drawn) | inactive | inactive | inactive | inactive | inactive |  | inactive | inactive |  | inactive | inactive |  |  |

Reference: ChEMBL document CHEMBL1156068, “Synthesis, pharmacological and antiviral activity of 1,3-thiazepine derivatives” (Eur J Med Chem, 2009)
